# High-throughput results from PubChem.
# Shown are actives, neighbours in structure and some others; about 2.3% of the full set was active somewhere.
# LMPTP block: LMPTP (human) inhibition; P24666; recombinant LMPTP-A, OMFP fluorogenic substrate, fluorescence intensity; inhibition, % at 20 µM; 360,000 tested, 0.22% active; AID 651560;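 active means compounds that cut the enzyme signal by at least half of the control window in the single-dose screen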;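 further: plate controls were DMSO wells with enzyme plus substrate for no effect and substrate without enzyme for full effect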
#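 Assay system: LMPTP-A, protein tyrosine phosphatase of low molecular weight / Medium: pH 6.0 Bis-Tris buffer with DTT and Triton X-100 / Schedule: 50 min enzyme reaction at room temperature, protected from light / Measured by: endpoint fluorescence intensity from OMFP dephosphorylation / Read-out basis: % inhibition relative to no-enzyme and uninhibited control wells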
# DNMT1 block: DNMT1 (human) enzyme inhibition. P26358. DNMT1 molecular beacon, Hinp1I cleavage, fluorescence. inhibition (reported as % activation of signal), % at 10 µM. 360,000 tested, 0.83% active; in the data active means inhibition above about 50%
# Rpn11 inh: blocks the human proteasome subunit Rpn11. human 26S proteasome, Ub4-pepOG fluorescence polarization; 20S core pre-blocked with epoxomicin. 360,000 tested, 0.59% active. inhibition, % at 20 µM;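 active means inhibition at 20 µM, scaled to each plate's controls, above about 33%, limit read from the data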
# Scp1 inh: Scp-1 (human) phosphatase inhibition | inhibition, % at 20 µM | 340,000 tested, 0.88% active | AID 493091 | Recombinant Scp1, phosphopeptide, malachite green phosphate absorbance;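 active means inhibition above about 50% at 20 µM, limit read from the data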;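 further: plate controls were DMSO wells with enzyme for no effect and wells lacking enzyme for full effect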
#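 Assay system: SCP-1 catalytic fragment, aa 76-261 | Buffer or medium: Tris acetate buffer pH 5.5 with MgCl2 and Tween-20 | Compound: One concentration, 20 µM, with 1.0% DMSO | Also added: Phospho 17-mer peptide substrate | Signal: Absorbance at 630 nm | Incubation: 45 min enzyme reaction at room temperature | Measure: % inhibition of SCP-1 phosphate liberation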
# SUMO1-SIM PPI: alters human SUMO1 binding to SIM partners | P63165 | SUMO1 binding to a labelled peptide, TR-FRET, 1 h | inhibition, % at 20 µM | 360,000 tested, 0.33% active; in the data active means inhibition above about 37%
# STEP inh: blocks human striatal-enriched tyrosine phosphatase; recombinant STEP, OMFP fluorogenic substrate, fluorescence; inhibition, % at 20 µM; 360,000 tested, 0.25% active; AID 588621;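 active means inhibition at 20 µM, scaled per plate between control wells, above about 37%, limit read from the data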;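 further: 0% = DMSO with enzyme and substrate and 100% = substrate only without enzyme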
# Target sequence (P54829 whole entry, looked up): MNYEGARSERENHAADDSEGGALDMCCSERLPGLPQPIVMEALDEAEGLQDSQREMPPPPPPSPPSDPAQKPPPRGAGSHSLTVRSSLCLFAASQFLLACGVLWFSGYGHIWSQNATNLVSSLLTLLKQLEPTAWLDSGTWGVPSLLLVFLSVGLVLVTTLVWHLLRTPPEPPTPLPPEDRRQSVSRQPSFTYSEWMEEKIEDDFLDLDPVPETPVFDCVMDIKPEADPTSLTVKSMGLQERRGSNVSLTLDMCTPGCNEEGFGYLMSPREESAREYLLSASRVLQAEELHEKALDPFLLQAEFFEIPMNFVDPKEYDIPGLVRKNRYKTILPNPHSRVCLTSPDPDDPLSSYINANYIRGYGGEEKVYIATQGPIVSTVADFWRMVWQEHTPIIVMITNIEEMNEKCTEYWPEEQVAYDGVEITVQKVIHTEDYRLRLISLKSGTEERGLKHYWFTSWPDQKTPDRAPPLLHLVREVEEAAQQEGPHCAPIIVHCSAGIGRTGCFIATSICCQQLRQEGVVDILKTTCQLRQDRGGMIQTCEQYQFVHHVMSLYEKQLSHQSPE
#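 System: STEP (striatal-enriched tyrosine phosphatase) enzyme, cell-free; medium: Bis-Tris pH 6.0 buffer with DTT, detergent; dosing: 20 µM, 1% DMSO; times: reaction 20 min, ambient temperature; detection: fluorescence, 480/540 nm; read-out basis: normalized % inhibition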
# Rpn11 inh conf: confirmation of human proteasome Rpn11 inhibitors; 1,900 tested, 29% active; shares compounds with Rpn11 inh; AID 602318; purified human 26S proteasome, Ub4-pepOG fluorescence polarization; proteasome pretreated with epoxomicin; inhibition, % at 20 µM
# MMP-2 inh: blocks human MMP-2, flagging nonselective RPN11 hits; shares compounds with Rpn11 inh; recombinant MMP-2, FRET peptide cleavage fluorescence; inhibition, % at 20 µM; 1,900 tested, 4% active; AID 602330;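 further: human MMP-2 activated beforehand with APMA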
# Thrombin FP: counter-screen for RPN11 inhibitors: inhibition of bovine thrombin; 1,900 tested, 13% active; AID 602333; shares compounds with Rpn11 inh; inhibition, % at 20 µM; bovine thrombin cleavage of Ub4-pepOG, fluorescence polarization;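 active means mean inhibition at least 40% at 20 µM, or signal 3 deviations below plate average, so some actives read negative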;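 further: plate controls were thrombin with DMSO for no effect and buffer wells lacking thrombin for full effect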
# Numbers without * were called inactive; / = no result given. Unless noted, no stated cut-off is given here; in the data, active means inhibition above about 40%; inactive means the rest.
SMILES,LMPTP block,DNMT1 block,Rpn11 inh,Scp1 inh,SUMO1-SIM PPI,STEP inh,Rpn11 inh conf,MMP-2 inh,Thrombin FP
CCNCc1cc(Br)c(OCC(=O)Nc2ccccc2)c(OC)c1,0,7,-1,-9,0,-2,/,/,/
O=C(c1ccc(OC2CCN(Cc3ccccn3)CC2)cc1)N1CCCCO1,2,0,-6,-7,-3,-1,/,/,/
Cn1c(=O)c2c(nc3n2CC(O)CN3c2ccc(O)cc2)n(C)c1=O (stereo unspecified),0,-4,0,-6,3,-3,/,/,/
COc1ccccc1NC(=O)c1ccc2c(c1)C(=O)N(Cc1ccco1)C2=O,0,1,-23,-2,-5,0,/,/,/
Cc1nc(-c2ccc(C(=O)Nc3ccc(F)cc3)cc2)cs1,19,36,61*,3,-5,6,24,-11,-8
CC(=O)Oc1ccc(C#C/C=C2\c3ccccc3C(=O)N2c2ccccc2)cc1,5,-12,72*,22,-4,-4,51*,-1,-87
COc1ccc(/C=C/C(=O)Nc2ccc(OC)cc2[N+](=O)[O-])cc1,-1,0,44*,-4,-4,0,39,-20,14
CC(C)C(c1nnnn1Cc1ccco1)N1CCC(C(N)=O)CC1 (stereo unspecified),-1,5,142*,15,0,23,15,-33,8
COc1ccc(N=C2S/C(=C\c3ccc(C)s3)C(=O)N2CC(C)C)cc1,2,4,100*,-8,0,10,-3,-3,3
O=C(C=Cc1ccccc1)c1ccc([N+](=O)[O-])cc1,-1,5,-1,-15,-37,1,/,/,/
Cc1nc2c(-c3ccccc3)c(C)nn2c(SCC(N)=O)c1Cc1ccccc1,-1,-1,5,-15,28,-1,/,/,/
Cc1ccc(S(=O)(=O)Nc2cc(Cl)c(O)c3ncccc23)cc1,10,-14,72*,-12,-22,3,76*,52*,9
COc1ccc(NC(=O)CN(C)S(=O)(=O)c2ccc3c(c2)n(C)c(=O)c(=O)n3C)cc1,-1,1,-2,-3,-5,-2,/,/,/
COc1ccc(C(=O)N2C(=S)NC(=O)/C2=C\c2ccc(C)cc2)cc1,4,-2,63*,6,-1,3,107*,20,75*
CCC(CO)Oc1cc(NC(=O)c2ccc(OC)cc2)c2ncn(C(C)C)c2c1 (stereo unspecified),2,-12,31,3,-1,-2,/,/,/
Cc1noc(C)c1C(=O)NCCc1c(C)[nH]c2ccccc12,1,-3,-10,-3,-1,-1,/,/,/
O=C(NCCCN1CCOCC1)c1cnccn1,-3,0,-10,8,2,-2,/,/,/
COc1ccc(-c2ccc3c(c2)O/C(=C\c2ccsc2)C3=O)cn1,2,-9,39*,6,3,1,-1,-11,-16
COc1ccccc1NC(=O)CSc1nc(N)c(C#N)cc1C#N,-1,-2,50*,1,-8,-3,71*,-26,47*
CC(C(=O)O)N(c1ccccc1Cl)S(C)(=O)=O (stereo unspecified),-2,2,-9,-2,1,-3,/,/,/
CN(c1ccc(C(=O)NCc2cccnc2)cc1)S(=O)(=O)c1ccc(Cl)cc1,-1,0,-3,1,4,-2,/,/,/
